Assay results from PubChem BioAssay AID977616 (Broad Institute, 2014).
Calls of active or inactive are those of the source.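 How the source made its calls: active means falling-signal curve whose AC50 is at most twice the highest valid dose tested; inconclusive means flat fit showing 30 to 70% signal loss, or poor fit; inactive means the rest, including opposite-direction effects.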

What was measured:
[1] = HepG2 cell cytotoxicity, dose response, cytotoxicity control, CellTiter-Glo luminescence, dry powder, set 14 (AID 977616); conditions: HepG2 viability, CellTiter-Glo ATP luminescence, 72 h
Outline: (§1)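 Material: HepG2 cells, wild type / Amount: 2000 HepG2 cells per well / Times: seeding 24 h pre-dose, 72 h exposure, 37 °C, 5% CO2 / Measured by: CellTiter-Glo ATP luminescence / Medium: DMEM growth medium with 10% FBS / Dosing: compound tested at multiple concentrations (dose series)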

[2] = system: HepG2 viability, CellTiter-Glo ATP luminescence, 72 h; assay: as above
Outline: as §1

C[C@H](O)C#Cc1ccc2c(c1)O[C@@H](CN(C)Cc1ccc(-c3ccccc3)cc1)[C@@H](C)CN([C@H](C)CO)S2(=O)=O
activity change, negative = cytotoxicity ([1]; at 12 µM (top of the series)): -7.08% (inactive)

C[C@H](O)C#Cc1ccc2c(c1)O[C@@H](CN(C)Cc1ccc(-c3ccccc3)cc1)[C@@H](C)CN([C@@H](C)CO)S2(=O)=O
AC50 [2]: > 52 µM (inactive)

C[C@@H](O)C#Cc1ccc2c(c1)O[C@@H](CN(C)Cc1ccc(-c3ccccc3Cl)cc1)[C@@H](C)CN([C@@H](C)CO)S2(=O)=O
AC50 [2]: 25.9 µM

C[C@H]1CN([C@@H](C)CO)S(=O)(=O)c2ccc(Br)cc2O[C@H]1CN(C)Cc1ccc(-c2ccccc2)cc1
activity change, negative = cytotoxicity ([1]; at 26 µM (top of the series)): 14.1% (inactive)

C[C@H](O)C#Cc1ccc2c(c1)O[C@H](CN(C)Cc1ccc(-c3ccccc3)cc1)[C@H](C)CN([C@@H](C)CO)S2(=O)=O
activity change, negative = cytotoxicity ([1]; at 26 µM (top of the series)): -13.4% (inactive)

C[C@H]1CN([C@@H](C)CO)S(=O)(=O)c2ccc(-c3ccc(O)cc3)cc2O[C@H]1CN(C)Cc1ccc(-c2ccccc2)cc1
AC50 [2]: > 52 µM (inactive)

C[C@H](CO)N1C[C@H](C)[C@H](CN(C)Cc2ccc(-c3ccccc3)cc2)Oc2cc(C#C[C@@H](C)O)ccc2S1(=O)=O
activity change, negative = cytotoxicity ([1]; at 26 µM (top of the series)): 0.52% (inactive)

C[C@H](O)C#Cc1ccc2c(c1)O[C@@H](CN(C)Cc1ccc(-c3ccccc3)cc1)[C@H](C)CN([C@@H](C)CO)S2(=O)=O
AC50 [2]: 19.7 µM

COc1ccc(-c2ccc(CN(C)C[C@@H]3Oc4cc(C#C[C@@H](C)O)ccc4S(=O)(=O)N([C@@H](C)CO)C[C@@H]3C)cc2)cc1
AC50 [2]: 20.2 µM

C[C@@H](O)C#Cc1ccc2c(c1)O[C@@H](CN(C)Cc1ccc(-c3ccc(Cl)cc3)cc1)[C@@H](C)CN([C@@H](C)CO)S2(=O)=O
AC50 [2]: 21.6 µM

CO[C@H]1CN(C)C(=O)c2ccc(NC(=O)c3ccc(F)cc3)cc2OC[C@H](C)N(C(=O)c2ccc(F)cc2)C[C@@H]1C
activity change, negative = cytotoxicity ([1]; at 26 µM (top of the series)): 11.6% (inactive)

C[C@H](O)C#Cc1ccc2c(c1)O[C@H](CN(C)Cc1ccc(-c3ccccc3)cc1)[C@@H](C)CN([C@@H](C)CO)S2(=O)=O
AC50 [2]: 4.56 µM

C[C@H](O)C#Cc1ccc2c(c1)O[C@H](CN(C)Cc1ccc(-c3ccccc3)cc1)[C@@H](C)CN([C@H](C)CO)S2(=O)=O
AC50 [2]: 21.2 µM

C[C@@H](O)C#Cc1ccc2c(c1)O[C@@H](CN(C)Cc1ccc(-c3cccc(Cl)c3)cc1)[C@@H](C)CN([C@@H](C)CO)S2(=O)=O
AC50 [2]: 25.4 µM

C[C@H](O)C#Cc1ccc2c(c1)O[C@@H](CN(C)Cc1ccc(-c3ccccc3)cc1)[C@H](C)CN([C@H](C)CO)S2(=O)=O
AC50 [2]: 19.2 µM

C[C@@H]1CN([C@H](C)CO)S(=O)(=O)c2ccc(C#C[C@@H](C)O)cc2O[C@@H]1CN(C)Cc1ccc(-c2ccccc2)cc1
activity change, negative = cytotoxicity ([1]; at 26 µM (top of the series)): -8.68% (inactive)

C[C@@H]1CN([C@@H](C)CO)S(=O)(=O)c2ccc(C#C[C@@H](C)O)cc2O[C@H]1CN(C)Cc1ccc(-c2ccccc2)cc1
AC50 [2]: 17.8 µM

COc1ccccc1-c1ccc(CN(C)C[C@@H]2Oc3cc(C#C[C@@H](C)O)ccc3S(=O)(=O)N([C@@H](C)CO)C[C@@H]2C)cc1
AC50 [2]: 20.4 µM

C[C@@H](O)C#Cc1ccc2c(c1)O[C@@H](CN(C)Cc1ccncc1)[C@@H](C)CN([C@@H](C)CO)S2(=O)=O
activity change, negative = cytotoxicity ([1]; at 26 µM (top of the series)): -6.07% (inactive)

COc1cccc(-c2ccc(CN(C)C[C@@H]3Oc4cc(C#C[C@@H](C)O)ccc4S(=O)(=O)N([C@@H](C)CO)C[C@@H]3C)cc2)c1
AC50 [2]: 22.5 µM

C[C@@H](O)C#Cc1ccc2c(c1)O[C@@H](CN(C)Cc1cccnc1)[C@@H](C)CN([C@@H](C)CO)S2(=O)=O
activity change, negative = cytotoxicity ([1]; at 26 µM (top of the series)): 2.57% (inactive)

Cc1cccc(-c2ccc(CN(C)C[C@@H]3Oc4cc(C#C[C@@H](C)O)ccc4S(=O)(=O)N([C@@H](C)CO)C[C@@H]3C)cc2)c1
AC50 [2]: 23.1 µM

C[C@@H](O)C#Cc1ccc2c(c1)O[C@H](CN(C)Cc1ccc(-c3ccccc3)cc1)[C@@H](C)CN([C@@H](C)CO)S2(=O)=O
AC50 [2]: 20 µM

C[C@@H](O)C#Cc1ccc2c(c1)O[C@@H](CN(C)S(=O)(=O)c1ccc(-c3ccccc3)cc1)[C@@H](C)CN([C@@H](C)CO)S2(=O)=O
activity change, negative = cytotoxicity ([1]; at 26 µM (top of the series)): -8.38% (inactive)

CNC[C@@H]1Oc2cc(Br)ccc2S(=O)(=O)N([C@@H](C)CO)C[C@@H]1C
activity change, negative = cytotoxicity ([1]; at 26 µM (top of the series)): -25.9% (inactive)
